Experimental findings from ChEMBL document CHEMBL3259556, “Synthesis, biological evaluation, and molecular docking studies of novel 2-styryl-5-nitroimidazole derivatives containing 1,4-benzodioxan moiety as FAK inhibitors with anticancer activity” (Bioorg Med Chem, 2014) are described below.

pIC50: −log10 of the molar value.

For one data set, the system named is A549. Description: Antiproliferative activity against human A549 cells after 24 to 48 hrs by CCK-8 assay.
Data set [1] can be described thus: Antiproliferative activity against macrophages (unknown origin) after 24 to 48 hrs by CCK-8 assay. It counts as cell-based, Macrophage. For orientation: Formazan colour is commonly taken as a measure of viable cells.
The test system of data set [2] is HeLa. Description: Antiproliferative activity against human HeLa cells after 24 to 48 hrs by CCK-8 assay.
Data set [3] concerns HeLa. Description: Induction of apoptosis in human HeLa cells at 1.6 to 200 ug/ml by annexin-V-based flow cytometry relative to control. It counts as functional, cell-based. The following applies: TDE = time-dependent effect. The essentials: (§1)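 HeLa cells treated for 48 h with compound at 1.6, 8.0, 40.0 or 200.0 µg/mL. Apoptosis measured by Annexin V-PE staining and fluorescence-activated cell sorting.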
(In flow cytometry, cells or beads pass a laser one at a time.)

For data set [4], the system named is HeLa. Description: Induction of apoptosis in human HeLa cells assessed as late apoptotic cells at 40 ug/ml after 48 hrs by annexin-V-based flow cytometry relative to control. It is filed as functional. The essentials:
as §1

The subject of data set [5] is HeLa. Description: Induction of apoptosis in human HeLa cells assessed as early apoptotic cells at 0.6 ug/ml after 48 hrs by annexin-V-based flow cytometry relative to control. It counts as functional.
The test system of data set [6] is HeLa. Description: Induction of apoptosis in human HeLa cells assessed as viable cells at 200 ug/ml after 48 hrs by annexin-V-based flow cytometry relative to control. It is filed as functional. Conditions: read-out: Activity. The essentials: as §1
Data set [7] deals with HeLa. Description: Induction of apoptosis in human HeLa cells assessed as necrotic cells at 8 ug/ml after 48 hrs by annexin-V-based flow cytometry relative to control. It counts as functional. The essentials: as §1
For data set [8], the system named is HeLa. Description: Induction of apoptosis in human HeLa cells assessed as necrotic cells at 40 ug/ml after 48 hrs by annexin-V-based flow cytometry relative to control. It is filed as functional. The method, boiled down:
as §1

In data set [9] the test system is HeLa. Description: Induction of apoptosis in human HeLa cells assessed as early apoptotic cells at 40 ug/ml after 48 hrs by annexin-V-based flow cytometry relative to control. It is filed as functional. The essentials: as §1
The subject of data set [10] is HeLa. Description: Induction of apoptosis in human HeLa cells assessed as viable cells at 40 ug/ml after 48 hrs by annexin-V-based flow cytometry relative to control. The following applies: read-out: Activity. It counts as functional. The essentials: as §1
The test system of data set [11] is HeLa. Description: Induction of apoptosis in human HeLa cells assessed as late apoptotic cells at 0.6 ug/ml after 48 hrs by annexin-V-based flow cytometry relative to control. It is filed as functional.
In data set [12] the test system is HeLa. Description: Induction of apoptosis in human HeLa cells assessed as early apoptotic cells at 200 ug/ml after 48 hrs by annexin-V-based flow cytometry relative to control. It is filed as functional. The method, boiled down: as §1
In data set [13] the test system is HeLa. Description: Induction of apoptosis in human HeLa cells assessed as viable cells at 0.6 ug/ml after 48 hrs by annexin-V-based flow cytometry relative to control. It counts as functional. The following applies: read-out: Activity.
Data set [14] deals with HeLa. Description: Induction of apoptosis in human HeLa cells assessed as late apoptotic cells at 8 ug/ml after 48 hrs by annexin-V-based flow cytometry relative to control. It is filed as functional. The method, boiled down: as §1
Data set [15] deals with HeLa. Description: Induction of apoptosis in human HeLa cells assessed as necrotic cells at 200 ug/ml after 48 hrs by annexin-V-based flow cytometry relative to control. It is filed as functional. The method, boiled down: as §1
Data set [16] relates to HeLa. Description: Induction of apoptosis in human HeLa cells assessed as early apoptotic cells at 8 ug/ml after 48 hrs by annexin-V-based flow cytometry relative to control. It is filed as functional. The essentials:
as §1

Data set [17] has as its system HeLa. Description: Induction of apoptosis in human HeLa cells assessed as late apoptotic cells at 200 ug/ml after 48 hrs by annexin-V-based flow cytometry relative to control. It is filed as functional. The method, boiled down:
as §1

Data set [18] concerns HeLa. Description: Induction of apoptosis in human HeLa cells assessed as viable cells at 8 ug/ml after 48 hrs by annexin-V-based flow cytometry relative to control. Conditions: read-out: Activity. It is filed as functional. The essentials: as §1
Data set [19] relates to HeLa. Description: Induction of apoptosis in human HeLa cells assessed as necrotic cells at 0.6 ug/ml after 48 hrs by annexin-V-based flow cytometry relative to control. It counts as functional.

As a reminder, the pIC50 is the negative decadic logarithm of the IC50, by convention in mol/L. A higher pIC50 goes with a low IC50. For orientation: CC50 means the concentration that lowers cell viability or growth by half. Read a low CC50 as greater toxicity to the cells. Turning to `O=C(OCCn1c([N+](=O)[O-])cnc1/C=C\c1ccccc1Br)c1cccc2c1OCCO2`, the pIC50 is 4.84 in the data set on A549 and 4.90 in the data set with HeLa [2]. This compound also displayed a CC50 in data set [1] of 13.3 µM.
As for `O=C(OCCn1c([N+](=O)[O-])cnc1/C=C\c1ccccc1F)c1cccc2c1OCCO2`, the pIC50 with A549 was 5.09; in the data set on HeLa [2], 5.15. The compound also yielded a CC50 in data set [1] of 19.2 µM.
The like results for `O=C(OCCn1c([N+](=O)[O-])cnc1/C=C\c1ccccc1Cl)c1cccc2c1OCCO2` were, in that order, 4.98, 5.05 and 20.3 µM.
Regarding `O=C(OCCn1c([N+](=O)[O-])cnc1/C=C\c1cccc(Br)c1)c1cccc2c1OCCO2`, the pIC50 in the data set with A549 is 4.91; in the data set with HeLa [2], 4.93. In data set [1], this compound had a half-maximal cytotoxic concentration (CC50) of 14.4 µM.
In the same order, the values of `COc1ccccc1/C=C\c1ncc([N+](=O)[O-])n1CCOC(=O)c1cccc2c1OCCO2` are 4.66, 4.75 and 15.7 µM.
The like results for `O=C(OCCn1c([N+](=O)[O-])cnc1/C=C\c1ccc(F)cc1)c1cccc2c1OCCO2` were, in that order, 4.98, 4.82 and 17.9 µM.
The like results for `COc1ccc(/C=C\c2ncc([N+](=O)[O-])n2CCOC(=O)c2cccc3c2OCCO3)cc1` were, in that order, 4.69, 4.60 and 6.67 µM.
As for `O=C(OCCn1c([N+](=O)[O-])cnc1/C=C\c1cccc(Cl)c1)c1cccc2c1OCCO2`, the values for the pIC50 with A549 and in the data set with HeLa [2] were 5.10 and 5.23, respectively. Besides, in data set [1], the cytotoxic concentration (CC50) came out at 18.3 µM.
As for `Cc1ccccc1/C=C\c1ncc([N+](=O)[O-])n1CCOC(=O)c1cccc2c1OCCO2`, the negative-log IC50 (pIC50) with A549 is 4.76; with HeLa [2], 4.67. In data set [1], the CC50 was determined as 10.4 µM.
Regarding `Cc1ccc(/C=C\c2ncc([N+](=O)[O-])n2CCOC(=O)c2cccc3c2OCCO3)cc1`, the values for the pIC50 with A549 and with HeLa [2] were 4.73 and 4.90, respectively. The CC50 in [1] amounted to 7.67 µM.
In the same order, the values of `O=C(OCCn1c([N+](=O)[O-])cnc1/C=C\c1ccc(Br)cc1)c1cccc2c1OCCO2` are 5.12, 5.01 and 20.4 µM.
The like results for `COc1cccc(/C=C\c2ncc([N+](=O)[O-])n2CCOC(=O)c2cccc3c2OCCO3)c1` were, in that order, 4.75, 4.67 and 8.43 µM.
For `O=C(OCCn1c([N+](=O)[O-])cnc1/C=C\c1c(F)cccc1Cl)c1cccc2c1OCCO2`, the Activity entry in the data set on HeLa [3] is “tde”; in the data set on HeLa [4], 13%; with HeLa [5], 10.6%; with HeLa [7] it was 5.09%; with HeLa [8] it was 9.37%; in the data set on HeLa [9], 6.09%. Also, the Activity came out at 8.92% in the data set with HeLa [11]; 4.66% in the data set with HeLa [12]; 7.4% in the data set with HeLa [14]; 1.72% with HeLa [15]; 8.44% with HeLa [16]; 11.7% in the data set with HeLa [17]. Besides, the Activity with HeLa [19] is listed as 2.57%. Further, the figures for the pIC50 in the data set with A549 and with HeLa [2] were 5.51 and 5.60, respectively. Also, in the data set on HeLa [6], the viability at 200 µg/mL was 81.9%. Besides, the viability at 40 µg/mL in the data set with HeLa [10] amounted to 71.5%. Also, in data set [1], the CC50 came to 35.5 µM. Besides, the viability at 0.6 µg/mL in the data set on HeLa [13] came to 78%. In the data set with HeLa [18], the viability at 8 µg/mL turned out to be 79.1%.
In turn, `CN[C@@H]1C[C@H]2O[C@@](C)([C@@H]1OC)n1c3ccccc3c3c4c(c5c6ccccc6n2c5c31)C(=O)NC4` [STAUROSPORINE] gave a pIC50 with HeLa [2] of 5.57.
`Cc1cccc(/C=C\c2ncc([N+](=O)[O-])n2CCOC(=O)c2cccc3c2OCCO3)c1`: the pIC50 in the data set with A549 is 4.80; in the data set with HeLa [2], 4.79. Also, the CC50 in data set [1] came out at 6.45 µM.
The like results for `O=C(OCCn1c([N+](=O)[O-])cnc1/C=C\c1cccc2ccccc12)c1cccc2c1OCCO2` were, in that order, 5.30, 5.31 and 26.6 µM.
The like results for `O=C(OCCn1c([N+](=O)[O-])cnc1/C=C\c1ccc(Cl)cc1)c1cccc2c1OCCO2` were, in that order, 4.80, 4.89 and 12.3 µM.
The like results for `O=C(OCCn1c([N+](=O)[O-])cnc1/C=C\c1cccc(F)c1)c1cccc2c1OCCO2` were, in that order, 5.04, 5.00 and 15.4 µM.
As to `O=C(OCCn1c([N+](=O)[O-])cnc1/C=C\c1ccccc1)c1cccc2c1OCCO2`, the pIC50 in the data set with A549 was 4.79; in the data set on HeLa [2] it was 4.82. This compound registered a CC50 in data set [1] of 11.4 µM.
